Rows were chosen to be rich in hits. Some 1.1% of all compounds tested hit in one or more screens of this group.
PMI act hi M6P: activators of human phosphomannose isomerase at near-saturating mannose 6-phosphate. coupled PMI enzyme assay, resazurin fluorescence, 20 min; stronger effect = higher value; 1 = untreated enzyme, 0 = substrate-free blank. activation factor at 20 µM. 190,000 tested, 0.34% active;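 active = activation factor of 2 or more at 20 µM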
Target sequence (P34949 whole entry, looked up): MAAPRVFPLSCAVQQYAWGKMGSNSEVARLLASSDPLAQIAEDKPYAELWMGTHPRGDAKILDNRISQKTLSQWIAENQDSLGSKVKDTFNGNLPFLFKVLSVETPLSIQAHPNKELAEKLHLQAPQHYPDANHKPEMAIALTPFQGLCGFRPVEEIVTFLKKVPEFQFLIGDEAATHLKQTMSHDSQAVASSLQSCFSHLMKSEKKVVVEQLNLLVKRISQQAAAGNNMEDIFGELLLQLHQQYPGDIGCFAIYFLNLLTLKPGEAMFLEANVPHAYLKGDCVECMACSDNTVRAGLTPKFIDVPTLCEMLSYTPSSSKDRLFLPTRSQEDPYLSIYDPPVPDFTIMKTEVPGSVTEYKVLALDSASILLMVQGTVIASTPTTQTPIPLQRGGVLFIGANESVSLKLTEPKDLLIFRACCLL
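Test system: Human PMI in coupled enzyme assay | Input: 15 ng/mL PMI | Medium: HEPES-buffered pH 7.4 with magnesium and detergent | Compound: One concentration, 20 µM, in 1% DMSO | Incubation: Enzyme reaction with compound 20 min at room temperature | Detection: Diaphorase-driven resazurin-to-resorufin fluorescence, excitation 544, emission 590 nm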
G6PDH CS: inhibits Leuconostoc G6PDH, flagging false hits in G6PDH-based assays; Purified L. mesenteroides G6PDH, diaphorase/resazurin coupled fluorescence, 45 min; inhibition, % at 5 µM; 200,000 tested, 0.12% active; AID 1020; in the data active = inhibition above about 50%
PMI act: increases human mannose-6-phosphate isomerase activity; P34949; purified human PMI, coupled resazurin fluorescence, 20 min; stronger effect = higher value; 1 = vehicle control, 0 substrate-free wells; activation factor at 20 µM; 190,000 tested, 0.005% active;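 active = activation factor of 2 or more at 20 µM, relative to plate controls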
Tb hexokinase: T. brucei hexokinase 1 inhibition; recombinant TbHK1, G6PDH-coupled NADH A340; inhibition, % at 10 µM; 220,000 tested, 0.11% active; AID 1430;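 active = inhibition of 50% or more in the single-dose primary screen; inactive = inhibition below 50%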
Diaphorase act: activates diaphorase or chemically reduces, flagging diaphorase assay artifacts; Diaphorase/resazurin coupled assay, resorufin fluorescence, 16 min; stronger effect = higher value; 1 = vehicle wells, 0 = NADH-free wells; activation factor at 20 µM; 190,000 tested, 0.005% active; AID 1229;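 active = diaphorase activity raised at least twofold by the compound at 20 µM; inactive = activation factor below 2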
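Test system: Clostridium kluyveri diaphorase, purified enzyme. Buffer or medium: 50 mM HEPES pH 7.4 buffer plus MgCl2 and Tween 20. Also added: 0.114 mM NADH and 0.1 mM resazurin, final amounts. Dosing: compound 20 µM once, DMSO 1%. Schedule: 16 min enzyme reaction, ambient temperature. Detection: fluorescence of resorufin, 544 nm excitation, 590 nm emission.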
Diaph inh CS: counter-screen for diaphorase-based assays: diaphorase inhibitors and chemical oxidizers. diaphorase resazurin-to-resorufin fluorescence, NADH, 16 min; bacterial (C. kluyveri) enzyme, not human. inhibition, % at 20 µM. 190,000 tested, 0.69% active. AID 1217;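 active = primary screen inhibition at 20 µM above a set limit, cut at about 50% in these data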
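material = Clostridium kluyveri diaphorase enzyme | amount = 0.14 U/mL diaphorase, enzyme working solution | schedule = incubation 16 min, room temperature | detection = fluorescence of resorufin formed from resazurin, Ex 544/Em 590 nm | benchmarks = positive control minus NADH, DMSO neutral control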
Numbers stand for hits; – = inactive; · = no result given.

SMILES	PMI act hi M6P	G6PDH CS	PMI act	Tb hexokinase	Diaphorase act	Diaph inh CS
O=c1c(OC2OC(CO)C(O)C(O)C2OC2OC(CO)C(O)C(O)C2O)c(-c2ccc(O)cc2)oc2cc(O)cc(O)c12 (configuration not stated)	·	·	·	–	·	·
COC(=O)c1c(NC(=O)CSc2nc3ccccc3c(=O)n2Cc2ccco2)sc(C)c1C	–	–	–	–	–	–
COCc1ccc(O)c2ncccc12	–	–	–	–	–	–
CCOC(=O)c1c(NC(=O)CN2C(=O)CN(C)C2=O)sc(C)c1C	–	–	–	–	–	–
O=C1CC(c2ccc(O)cc2)Oc2cc(O)cc(O)c21 (configuration not stated)	–	–	–	–	–	–
CCOC(=O)C1=C(C)NC(=O)CC1c1cc2c(cc1[N+](=O)[O-])OCO2 (configuration not stated)	–	–	–	–	–	72.0
Cc1nc(C(C)N(C)Cc2nc(-c3ccc4c(c3)OCO4)no2)c(C)s1 (configuration not stated)	–	–	–	–	–	–
COc1ccc(C(=O)NC(=S)Nc2nc(C)cc(C)n2)cc1Br	·	·	·	–	·	·
S=c1[nH]c(-c2ccccc2)cs1	2.1	–	–	–	–	–
COc1ccc2[nH]c3c(Cl)ncnc3c2c1	–	–	–	–	–	–
CCCCCCCC[n+]1cccc(C(=O)N(CC)CC)c1	–	–	–	–	–	–
CC(=O)/C(=N/Nc1cccc(Cl)c1)N1CCOCC1	2	–	–	–	–	–
S=c1[nH]cnc2scc(-c3ccccc3)c12	–	–	–	–	–	64.1
CCOc1ccc(NC(=S)Nc2ccc3nsnc3c2)cc1	–	53.9	–	–	–	54.4
Cc1ccccc1NCc1ccc(O)c2ncccc12	–	–	–	–	–	92
O=C(c1ccc(Cl)cc1)c1oc2ccccc2c1CS(=O)c1ccccc1 (configuration not stated)	2.2	–	–	–	–	–
Cc1ccc(NC(=O)CSc2ccc(-c3ccco3)nn2)cc1	–	–	–	–	–	–
Cc1ccc2c(c1)/C(=N/N1C(=O)c3ccccc3C1=O)C(=O)N2	–	–	–	–	–	–
CC(C)C(c1nnnn1Cc1ccc(F)cc1)N1CCN(c2ccc(O)cc2)CC1 (configuration not stated)	–	–	–	–	–	62
O=c1[nH]c(-c2ccccc2)cs1	–	–	–	–	–	–
COc1ccc(CNCC(=O)Nc2ccccc2-n2cccc2)cc1	–	–	–	–	–	–
COc1ccc(CCN=C(NS(=O)(=O)c2ccc(Cl)cc2)c2ccccc2)cc1	–	–	–	–	–	52
CCOc1ccc2c(c1)/C(=C(\C(Cl)=C(Cl)Cl)[N+](=O)[O-])N2	–	–	–	–	–	51
CC(NC(=O)CCN1N=C(c2ccccc2)CCC1=O)c1ccc2c(c1)OCCO2 (configuration not stated)	–	–	–	–	–	–
COc1ccc(N(C)C(=O)Nc2ccc3nsnc3c2)cc1	–	–	–	–	–	62.4
SMILES	PMI act hi M6P	G6PDH CS	PMI act	Tb hexokinase	Diaphorase act	Diaph inh CS
CC(COc1ccccc1)N1CCC(CO)(Cc2ccccc2)CC1 (configuration not stated)	–	–	–	–	–	–
O=C(NCC1CCCO1)c1cn(-c2ccccc2)nc1-c1ccccc1 (configuration not stated)	–	–	–	–	–	58
CCc1ccc2[nH]c(O)c(N=NC3=NC(=O)CS3)c2c1	·	·	·	–	·	·
CCCCCCCCCCCCCCCC[n+]1cccc(C(=O)N(CC)CC)c1	–	–	–	–	2	–
COc1cc(/C=C(\C#N)c2nc3ccc(C)cc3[nH]2)cc([N+](=O)[O-])c1O	–	–	–	–	–	98
Cc1cccc2nc(-c3ccco3)c(Nc3ccccc3)n12	–	–	–	–	–	–
COc1ccc(CCN=C(NS(=O)(=O)c2ccccc2)c2ccccc2)cc1OC	–	–	–	–	–	–
CSC(=S)N/N=C/c1ccccc1	–	–	–	–	–	73.2
COc1ccc(CCNC(=O)CSc2nc(C)nc3sccc23)cc1OC	·	·	·	–	·	·
Cc1cc(Br)ccc1-n1[nH]c(C)c(C=Nc2cccc3nsnc23)c1=O	–	–	–	–	–	61
C=C1c2ccccc2NC(=O)N1c1ccc(C)cc1	2.1	–	–	–	–	–
O=c1[nH]c(-c2ccc(Cl)cc2)cs1	–	–	–	–	–	–
Cc1ccn2cc(C34CC5CC(CC(C5)C3)C4)nc2c1	–	–	–	–	–	–
COc1ccc(-c2nc3ccccc3nc2-c2ccccc2)cc1	–	–	–	–	–	–
CC1CC2OC(=O)C3(C)CCCC(C)(C23)C1(O)CCc1ccoc1 (configuration not stated)	·	·	·	–	·	·
Nc1nc(NCCCN2CCOCC2)nc(Nc2cccc(Cl)c2)c1[N+](=O)[O-]	·	·	·	–	·	·
COc1ccc(C2NC(=O)c3sc(=S)n(-c4ccccc4)c3N2)cc1 (configuration not stated)	–	–	–	–	–	–
COc1ccc(/C=N/NC(=O)c2nn(-c3ccccc3)c(=O)c3c(N)scc23)cc1	–	–	–	–	–	57
COc1ccc(C(=O)c2ccc(CC(=O)O)s2)cc1	2.4	–	–	–	–	–
O=S(=O)(Nc1nc2ccccc2nc1NCC1CCCO1)c1cccc(Cl)c1 (configuration not stated)	·	·	·	–	·	·
CC(/C=C/c1ccco1)=N/NC(=O)CNc1ccccc1C	–	–	–	–	–	–
S=C(Nc1ccc(Cl)cc1)Nc1cccc2cnccc12	–	–	–	–	–	51
Cc1[nH]n(-c2ccccc2)c(=O)c1N=Nc1ccc2c(c1)OCO2	–	–	–	–	–	–
CC1CCN(C(=O)Nc2ccc3nsnc3c2)CC1	–	–	–	–	–	–
O=C(Nc1ccc(Cl)cc1)[C@@H]1[C@@H]2C(=O)N(c3ccc4ccccc4c3)C(=O)[C@@H]2[C@H]2C=CC=NN21	2	–	–	–	–	–
COc1cc(/C=C(\C#N)c2nc3ccc(C)cc3[nH]2)c([N+](=O)[O-])cc1OC	–	–	–	–	–	–
CC(C)NC(=O)C1CCN(C2CCN(Cc3ccc4cccc(F)c4n3)CC2)CC1	–	–	–	–	–	–
Nc1ccc2c(c1)C(=O)C(=O)c1ccccc1-2	–	58	–	–	–	–

Bioassay records (PubChem BioAssay)
